Screening data (PubChem)
Hits are enriched below; roughly 1.6% of the tested compounds scored in any of these assays.
HCV core dimer: HCV core protein dimerization inhibition | TR-FRET GST/Flag-core106 dimerization, 1536-well | inhibition, % at 5 µM | hit rate 0.33% among 300,000 | AID 1899;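 active means inhibition above the mean of all tested compounds plus 3 SD, set per screening campaign, cut at about 45% in these data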
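Assay system: GST-tagged and Flag-tagged HCV core protein residues 1-106 / Times: compound-protein-antibody incubation 4 h at 22.5 °C / Signal: time-resolved FRET, ex 340 nm, em 617 and 671 nm / Evaluation: % inhibition based on acceptor/donor emission ratio / Benchmarks: wells lacking GST-core106 and wells with excess unlabelled core106 / Repeats: singlicate, one well per compound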
DNA FID counter: fluorescent intercalator displacement, NS3 helicase counter-screen. DNA fluorescent intercalator displacement, fluorescence. inhibition, % at 7.9 µM. hit rate 0.17% among 290,000; in the data active means inhibition above about 37%;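 further: 0% = vehicle and 100% = reference compound; higher means more ethidium bromide displaced from hairpin DNA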
VIM-2 inhibitor: inhibitors of Pseudomonas aeruginosa VIM-2 metallo-beta-lactamase; purified VIM-2, nitrocefin hydrolysis, epi-absorbance fluorescence; inhibition, % at 5.6 µM; hit rate 0.89% among 290,000;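 active means inhibition above the mean of all tested compounds plus 3 SD, cutoff set per screening run, cut at about 7.5% in these data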;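 further: red hydrolysis product quenches plate fluorescence so inhibitors raise well fluorescence; 0% = enzyme with DMSO and 100% = DMSO without enzyme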
IMP-1 inhibitor: blocks Pseudomonas aeruginosa IMP-1 metallo-beta-lactamase; purified IMP-1, nitrocefin hydrolysis, epi-absorbance fluorescence; inhibition, % at 5.6 µM; hit rate 0.45% among 290,000; AID 1556;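 active means inhibition above the mean plus 3 SD of all compounds in the same screening run, cut at about 4.5% in these data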;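 further: 0% = IMP-1 with DMSO and 100% = DMSO wells lacking enzyme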
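System: purified IMP-1 / Input: IMP-1 dispensed at 0.2 nM / Medium: 50 mM HEPES pH 7.1, 50 µM ZnSO4, 0.05% Brij 35 / Timing: 15 min enzyme–compound preincubation, then 25 min nitrocefin reaction, 25 °C / Technique: plate fluorescence quenching by hydrolysis product, ex 480/em 530 nm / Repeats: singlicate testing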
The depositor's hits bear a star.

`O=C(COc1ccc(Cl)cc1Cl)NC(=S)N1CCCc2ccccc21` gave HCV core dimer 13.8, DNA FID counter 4.6, VIM-2 inhibitor -7.4 and IMP-1 inhibitor -3.3.
CCn1c(=O)c(CCC(=O)NCCN2CCOCC2)c(C)c2c(C)nn(-c3ccccc3)c21 was read as HCV core dimer -5.8, DNA FID counter 21.7, VIM-2 inhibitor 9.6* and IMP-1 inhibitor -1.6.
For O=C(OCc1cc(=O)n2c(n1)sc1ccccc12)c1cccc(O)c1 the results were HCV core dimer 50.8*, DNA FID counter -3.2, VIM-2 inhibitor 2.1 and IMP-1 inhibitor -0.6.
For Cc1cccc(C)c1NC(=O)CSc1nc(C)c(CC(=O)c2ccc(Br)cc2)c(C)c1C#N the results were HCV core dimer 69.9*, DNA FID counter -4.4, VIM-2 inhibitor -1.6 and IMP-1 inhibitor -2.9.
For O=c1c2ccccc2oc2cc(NCCCn3ccnc3)ccc12 the results were HCV core dimer -2.6, DNA FID counter 1.0, VIM-2 inhibitor 0.9 and IMP-1 inhibitor -2.1.
O=C(NC(=O)c1ccc(C(F)(F)F)cc1)Nc1ccc(-c2cnco2)cc1 was read as HCV core dimer 2.8, DNA FID counter -14.0, VIM-2 inhibitor -3.0 and IMP-1 inhibitor -2.8.
Screening COc1cccc(CNC(=O)c2nnn(CC(=O)Nc3c(C)cccc3C)c2N)c1 returned HCV core dimer 2.6, DNA FID counter -13.7, VIM-2 inhibitor -2.3 and IMP-1 inhibitor -2.5.
For O=C(c1ccccc1)c1ccc(OCCCCN2CCCCC2)cc1 the results were HCV core dimer -10.3, DNA FID counter 9.1, VIM-2 inhibitor 0.5 and IMP-1 inhibitor -0.1.
COc1ccc2oc(C(=O)c3ccccc3)c(N)c2c1 was read as HCV core dimer -8.3, DNA FID counter -5.8, VIM-2 inhibitor 1.5 and IMP-1 inhibitor -0.5.
Screening CCn1c(N2CCN(S(=O)(=O)c3ccccc3C(F)(F)F)CC2)nc2ccccc21 returned HCV core dimer 2.1, DNA FID counter -26.1, VIM-2 inhibitor -3.9 and IMP-1 inhibitor 7.2*.
Screening COc1cccc(C(=O)N/N=C2/SCC(=O)N2CCc2ccc(OC)c(OC)c2)c1 returned HCV core dimer 0.1, DNA FID counter -16.0, VIM-2 inhibitor -1.4 and IMP-1 inhibitor -0.5.
For O=C(NCc1ccco1)C1Cc2ccccc2CN1S(=O)(=O)c1ccccc1F (configuration not stated) the results were HCV core dimer 55.1*, DNA FID counter -18.7, VIM-2 inhibitor -2.9 and IMP-1 inhibitor -3.3.
O=C(c1ccc(C#CC2(O)CCCCC2)cc1)N1CCN(C(c2ccccc2)c2ccccc2)CC1 was read as HCV core dimer 53.4*, DNA FID counter -35.5, VIM-2 inhibitor 0.1 and IMP-1 inhibitor -1.5.
COc1ccc(CNC(=O)CSCc2c(F)cccc2Cl)cc1 was read as HCV core dimer -0.5, DNA FID counter -21.2, VIM-2 inhibitor -1.4 and IMP-1 inhibitor -0.9.
O=c1[nH]cccc1-c1nc2ccccc2[nH]1 was read as HCV core dimer 1.4, DNA FID counter -4.6, VIM-2 inhibitor -0.1 and IMP-1 inhibitor -2.2.
O=C(NCc1ccco1)C1Cc2ccccc2CN1C(=O)c1ccco1 (configuration not stated) was read as HCV core dimer 16.2, DNA FID counter -5.6, VIM-2 inhibitor -1.4 and IMP-1 inhibitor -1.6.
Screening Oc1cccc2ccc[n+](CC(O)Cn3c4ccccc4c4ccccc43)c12 (configuration not stated) returned HCV core dimer -10.3, DNA FID counter 39.0*, VIM-2 inhibitor -0.5 and IMP-1 inhibitor 2.3.
`O=[N+]([O-])c1ccc(Cl)c(-c2ccc(/C=N/c3c(-c4ccco4)nc4ccccn34)o2)c1` gave HCV core dimer 7.8, DNA FID counter 7.5, VIM-2 inhibitor -1.5 and IMP-1 inhibitor -1.6.
`Cc1ccc(S(=O)(=O)NNC(=O)c2ccncc2)cc1[N+](=O)[O-]` gave HCV core dimer 0.0, DNA FID counter -2.0, VIM-2 inhibitor -3.0 and IMP-1 inhibitor -3.3.
`O=C(Nc1nc(-c2ccccc2)cs1)c1ccc(S(=O)(=O)N2CCc3ccccc32)cc1` gave HCV core dimer 26.4, DNA FID counter -6.7, VIM-2 inhibitor -1.8 and IMP-1 inhibitor -4.7.
`Oc1c(Br)cc(Br)cc1/C=N/n1c(-c2ccccc2)n[nH]c1=S` gave HCV core dimer -10.6, DNA FID counter -1.3, VIM-2 inhibitor -0.7 and IMP-1 inhibitor 22.1*.
Screening Cc1c(C)c2cc(Cl)c(O)c(CN3CCN(C)CC3)c2oc1=O returned HCV core dimer -8.4, DNA FID counter -0.8, VIM-2 inhibitor 3.8 and IMP-1 inhibitor 6.2*.
For CCc1ccc(-n2cccc2/C=C2/C(=N)N3C(=NC2=O)SN=C3S(C)(=O)=O)cc1 the results were HCV core dimer 48.7*, DNA FID counter -23.9, VIM-2 inhibitor -3.0 and IMP-1 inhibitor -0.2.
Screening CN(C)C1(CNC(=O)CC(NC(=O)c2ccccc2Cl)c2ccccc2)CCCCC1 (configuration not stated) returned HCV core dimer -8.5, DNA FID counter 2.0, VIM-2 inhibitor -5.5 and IMP-1 inhibitor -4.2.
`CC(=O)Nc1ccc(NC(=O)CCC(=O)OCC(=O)c2ccc(C)c([N+](=O)[O-])c2)cc1` gave HCV core dimer -0.5, DNA FID counter 1.0, VIM-2 inhibitor 2.4 and IMP-1 inhibitor -2.3.
CCC[C@@H](CN[C@@H](CNC)[C@H](C)CC)NCC1CCC(C(C)(C)C)CC1 (some centres not stated) was read as HCV core dimer -9.2, DNA FID counter 40.3*, VIM-2 inhibitor -3.0 and IMP-1 inhibitor 1.6.
Screening CCOc1ccc(/C=C2\SC(=S)NC2=O)cc1OC returned HCV core dimer 2.3, DNA FID counter -13.4, VIM-2 inhibitor -2.8 and IMP-1 inhibitor -3.7.
